Results: ChEMBL document CHEMBL1123985, “Oral absorption of cephalosporin antibiotics. 1. Synthesis, biological properties, and oral bioavailability of 7-(arylacetamido)-3-chloro cephalosporins in animals” (J Med Chem, 1988)
Values after ≈ are worked out from the molar mass of the structure shown.

What was measured:
[1] = tested on: Klebsiella aerogenes; experiment: Minimum inhibitory concentration against EB17 strain of Enterobacter aerogenes; assay type: functional
[2] = tested on: Staphylococcus aureus; experiment: Minimum inhibitory concentration against V41 strain of Staphylococcus aureus; assay type: functional
[3] = tested on: Mus musculus; experiment: Efficacy against mouse infected ip with C203 strain of Streptococcus pyogenes, administered sc to 19-21-g random sex ICR mice at 1 hr and 5 hr; assay type: functional
How it was run: (§1)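 ICR mice, random sex, 19-21 g, challenged ip with 50-500 LC50 from a frozen organism pool; compound given sc or po at 1 and 5 h after challenge, five 2-fold dose levels, eight mice per level; ED50 derived.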

[4] = tested on: Streptococcus pyogenes; experiment: Minimum inhibitory concentration against Streptococcus pyogenes C203; assay type: functional
[5] = tested on: Mus musculus; experiment: Efficacy against mouse infected ip with 3055 strain of Staphylococcus aureus, administered po to 19-21-g random sex ICR mice at 1 hr and 5 hr; assay type: functional; how it was run: as §1
[6] = tested on: Staphylococcus aureus; experiment: Minimum inhibitory concentration against X1.1 strain of Staphylococcus aureus; assay type: functional
[7] = Oral bioavailability in mouse; assay type: ADME, organism-based; details: in vivo
How it was run: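 Male Cox mice given water and liquid diet overnight; 20 mg/kg in saline (2 mg/mL) sc or orally; urine from collection cages plus bladder contents over 2 h; activity by agar well assay with Bacillus subtilis ATCC 6633. Bioavailability from percent dose excreted in urine after oral vs parenteral dosing.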

[8] = tested on: Mus musculus; experiment: Efficacy against mouse infected ip with park strain of Streptococcus pneumoniae administered sc to 19-21-g random sex ICR mice at 1 hr and 5 hr; assay type: functional; how it was run: as §1
[9] = tested on: Staphylococcus aureus; experiment: Minimum inhibitory concentration against 3055 strain of Staphylococcus aureus
[10] = tested on: Staphylococcus epidermidis; experiment: Minimum inhibitory concentration against 222 strain of Staphylococcus epidermidis; assay type: functional
[11] = tested on: Salmonella; experiment: Minimum inhibitory concentration against X514 strain of Salmonella; assay type: functional
[12] = tested on: Staphylococcus aureus; experiment: Minimum inhibitory concentration against S13E strain of Staphylococcus aureus; assay type: functional
[13] = tested on: Streptococcus pneumoniae; experiment: Minimum inhibitory concentration against park strain of Streptococcus pneumoniae
[14] = tested on: Staphylococcus epidermidis; experiment: Minimum inhibitory concentration against Epil strain of Staphylococcus epidermidis; assay type: functional
[15] = tested on: Mus musculus; experiment: Efficacy against mouse infected ip with C203 strain of Streptococcus pyogenes, administered po to 19-21-g random sex ICR mice at 1 hr and 5 hr; assay type: functional; how it was run: as §1
[16] = tested on: Streptococcus pneumoniae; experiment: Minimum inhibitory concentration against Park strain of Streptococcus pneumoniae; assay type: functional
[17] = tested on: Klebsiella pneumoniae; experiment: Minimum inhibitory concentration against X68 strain of Klebsiella pneumoniae; assay type: functional
[18] = tested on: Mus musculus; experiment: Efficacy against mouse infected ip with park strain of Streptococcus pneumoniae administered po to 19-21-g random sex ICR mice at 1 hr and 5 hr; assay type: functional; how it was run: as §1
[19] = tested on: Escherichia coli; experiment: Minimum inhibitory concentration against EC14 strain Escherichia coli; assay type: functional
[20] = Minimum inhibitory concentration against N9 strain of Shigella sonnei; assay type: functional
[21] = tested on: Streptococcus pyogenes; experiment: Minimum inhibitory concentration against C203 strain of Streptococcus pyogenes
[22] = tested on: Mus musculus; experiment: Efficacy against mouse infected ip with 3055 strain of Staphylococcus aureus, administered sc to 19-21-g random sex ICR mice at 1 hr and 5 hr; assay type: functional; how it was run: as §1
[23] = Minimum inhibitory concentration against sens CL strain of Haemophilus influenzae; assay type: functional
[24] = Minimum inhibitory concentration against res 76 strain of Haemophilus influenzae; assay type: functional
[25] = in vivo; details: rat
[26] = Half-life of the compound; assay type: ADME
How it was run: (§2)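 Rats, jugular vein cannulated (two per group), test compound iv 20 mg/kg; probenecid 100 mg/kg iv 5 min before in treated groups. Heparinized plasma sampled at 5, 20, 40 min and 1, 2, 3 h, assayed microbiologically (B. subtilis agar well). AUC 0-3 h in μg min/mL; half-life in min.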

[27] = Area under plasma concentration vs time curve observed in Rhesus monkeys after, iv administration of single 30 mg/kg dose; assay type: ADME, organism-based, Macaca mulatta; set-up: dose 30 mg/kg, route intravenous; details: rhesus monkey
How it was run: (§3)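 Rhesus monkeys, adult males, six animals per compound, each given drug orally and iv; fasted overnight. Single 30 mg/kg solution doses, by nasogastric tube (in water) or saphenous vein (in isotonic lactated Ringer). Plasma sampled at intervals, frozen at -70 °C, antibacterial activity by microbiological assay. AUC in μg min/mL; oral bioavailability from oral vs iv AUC.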

[28] = Oral bioavailability in Rhesus monkey; assay type: ADME, organism-based, Macaca mulatta; details: in vivo; how it was run: as §3
[29] = tested on: Canis familiaris; experiment: Area under plasma concentration vs time curve observed in female mongrel dogs after, oral administration of single 15 mg/kg dose; assay type: ADME, organism-based, Canis lupus familiaris; set-up: dose 15 mg/kg, route oral; details: dog, in vivo
How it was run: (§4)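 Six female mongrel dogs (14-23 kg) fasted overnight, bladder catheterized; single 15 mg/kg solution doses by stomach tube (in water, total 500 mL) or cephalic vein (saline or pH 6.0 NaCl/phosphate/acetate buffer). Plasma sampled at intervals; activity by disk-plate agar diffusion against E. coli MB 3804, standards in dog serum or buffer. AUC μg min/mL, mean ± SEM; BA from iv vs po AUC and urinary recovery.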

[30] = Mean plasma levels in rats at a time 5 min after iv administration of 100 mg/kg of probenecid 5 min prior to test compound; assay type: ADME, organism-based; set-up: dose 100 mg/kg, route intravenous; details: rat, read-out: Plasma level; how it was run: as §2
[31] = Bioavailability in rat; assay type: ADME, organism-based; details: in vivo
How it was run: (§5)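 Male Wistar rats (200-300 g), jugular-cannulated, upper GI emptied by light cycle; 20 mg/kg in saline (6 mg/mL) sc or orally. Urine collected in wire-bottom cages, assayed by B. subtilis agar well method. Mean ± SD recovery with N and range; bioavailability = oral over mean sc recovery.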

[32] = Mean plasma levels in rats 2 hr after iv administration of 100 mg/kg of probenecid 5 min prior to test compound; assay type: ADME, organism-based; set-up: dose 100 mg/kg, route intravenous; details: rat, read-out: Plasma level; how it was run: as §2
[33] = Percent of urinary recovery in rats after, sc administration of single 20 mg/kg dose in solution (N,range); assay type: ADME, organism-based; set-up: dose 20 mg/kg, route subcutaneous; details: rat, urine, read-out: Recovery; how it was run: as §5
[34] = Mean plasma levels in rats 20 min after iv administration of 100 mg/kg of probenecid 5 min prior to test compound; assay type: ADME, organism-based; set-up: dose 100 mg/kg, route intravenous; details: rat, read-out: Plasma level; how it was run: as §2
[35] = Area under plasma concentration vs time curve observed in rats for 0-3 h; assay type: ADME; set-up: time < 3 hr; details: rat; how it was run: as §2
[36] = Mean plasma levels in rats 1 hr after iv administration of 100 mg/kg of probenecid 5 min prior to test compound; assay type: ADME, organism-based; set-up: dose 100 mg/kg, route intravenous; details: rat, read-out: Plasma level; how it was run: as §2
[37] = Area under plasma concentration vs time curve observed in Rhesus monkeys after oral administration of single 30 mg/kg dose; assay type: ADME, organism-based, Macaca mulatta; set-up: dose 30 mg/kg, route oral; details: rhesus monkey; how it was run: as §3
[38] = dose in urine (24-h urine excretion) in female mongrel dogs after, oral administration of single 15 mg/kg dose; assay type: ADME, organism-based, Canis lupus familiaris; set-up: dose 15 mg/kg, route oral; details: dog
How it was run: (§6)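 Female mongrel dogs (n=6), bladder catheter; urine collected at intervals after single 15 mg/kg iv or oral solution dose, frozen; antibiotic activity by disk-plate agar diffusion against E. coli MB 3804 with standards in pH 6.0 buffer; percent of dose recovered in urine.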

[39] = Mean plasma levels in rats 40 min after iv administration of 100 mg/kg of probenecid 5 min prior to test compound; assay type: ADME, organism-based; set-up: dose 100 mg/kg, route intravenous; details: rat, read-out: Plasma level; how it was run: as §2
[40] = Mean plasma levels in rats 3h after intravenous administration of 20 mg/kg of compound; assay type: ADME, organism-based; set-up: dose 20 mg/kg, route intravenous; details: rat, read-out: Plasma level; how it was run: as §2
[41] = dose in urine (24-h urine excretion) in female mongrel dogs after, iv administration of single 15 mg/kg dose; assay type: ADME, organism-based, Canis lupus familiaris; set-up: dose 15 mg/kg, route intravenous; details: dog; how it was run: as §6
[42] = tested on: Canis familiaris; experiment: Area under plasma concentration vs time curve observed in female mongrel dogs after, iv administration of single 15 mg/kg dose; assay type: ADME, organism-based, Canis lupus familiaris; set-up: dose 15 mg/kg, route intravenous; details: dog, in vivo; how it was run: as §4
[43] = Percent of urinary recovery in rats after, oral administration of single 20 mg/kg dose in solution (N,range); assay type: ADME, organism-based; set-up: dose 20 mg/kg, route oral; details: rat, urine, read-out: Recovery; how it was run: as §5

Compound: N[C@@H](C(=O)N[C@@H]1C(=O)N2C(C(=O)O)=C(Cl)CS[C@H]12)c1ccccc1 [CEFACLOR ANHYDROUS]
- MIC [1]: 16 µg/mL (≈ 43.5 µM)
- MIC [2]: 16 µg/mL (≈ 43.5 µM)
- ED50 [3]: 1.25 mg/kg
- MIC [4]: 0.25 µg/mL (≈ 0.68 µM)
- ED50 [5]: 1.36 mg/kg
- MIC [6]: 1 µg/mL (≈ 2.72 µM)
- bioavailability [7]: 76%
- ED50 [8]: 11.5 mg/kg
- MIC [9]: 1 µg/mL (≈ 2.72 µM)
- MIC [10]: 4 µg/mL (≈ 10.9 µM)
- MIC [11]: 0.5 µg/mL (≈ 1.36 µM)
- MIC [12]: 64 µg/mL (≈ 174 µM)
- MIC [13]: 2 µg/mL (≈ 5.44 µM)
- MIC [14]: 8 µg/mL (≈ 21.8 µM)
- ED50 [15]: 1.25 mg/kg
- MIC [16]: 0.5 µg/mL (≈ 1.36 µM)
- MIC [17]: 1 µg/mL (≈ 2.72 µM)
- ED50 [18]: 10.7 mg/kg
- MIC [19]: 1 µg/mL (≈ 2.72 µM)
- MIC [20]: 4 µg/mL (≈ 10.9 µM)
- MIC [21]: 0.25 µg/mL (≈ 0.68 µM)
- ED50 [22]: 1.32 mg/kg
- MIC [23]: 1 µg/mL (≈ 2.72 µM)
- MIC [24]: 2 µg/mL (≈ 5.44 µM)

Compound: CC1(C)S[C@@H]2[C@H](NC(=O)COc3ccccc3)C(=O)N2[C@H]1C(=O)O [PENICILLIN V]
- MIC [1]: > 128 µg/mL
- bioavailability [25]: 34%
- MIC [2]: 32 µg/mL (≈ 91.3 µM)
- half-life [26]: 19.4 min
- AUC [27]: 43000 ng·h/mL
- ED50 [3]: 0.16 mg/kg
- MIC [4]: 0.06 µg/mL (≈ 0.171 µM)
- ED50 [5]: 0.5 mg/kg
- MIC [6]: 0.06 µg/mL (≈ 0.171 µM)
- bioavailability [28]: 5.5%
- AUC [29]: 180 µg·min/mL
- concentration at 5 min [30]: 59 µg/mL
- bioavailability [7]: 29%
- bioavailability [31]: 11.6%
- ED50 [8]: 2.1 mg/kg
- concentration at 2 h [32]: 800 ng/mL
- MIC [9]: 0.04 µg/mL (≈ 0.114 µM)
- MIC [10]: 0.06 µg/mL (≈ 0.171 µM)
- dose excreted [33]: 22.5%
- concentration at 20 min [34]: 30400 ng/mL
- AUC at 3 h [35]: 32000 ng·h/mL
- MIC [11]: > 128 µg/mL
- MIC [12]: 16 µg/mL (≈ 45.7 µM)
- MIC [13]: 0.02 µg/mL (≈ 0.0571 µM)
- concentration at 1 h [36]: 6800 ng/mL
- AUC [37]: 2330 ng·h/mL
- dose excreted [38]: 4.9%
- MIC [14]: 0.125 µg/mL (≈ 0.357 µM)
- ED50 [15]: 0.62 mg/kg
- MIC [16]: 16 µg/mL (≈ 45.7 µM)
- MIC [17]: > 128 µg/mL
- ED50 [18]: 2.8 mg/kg
- MIC [19]: > 128 µg/mL
- concentration at 40 min [39]: 14100 ng/mL
- MIC [20]: > 128 µg/mL
- MIC [21]: 0.06 µg/mL (≈ 0.171 µM)
- concentration at 3 h [40]: < 300 ng/mL
- dose excreted [41]: 32%
- ED50 [22]: 0.04 mg/kg
- AUC [42]: 1520 µg·min/mL
- dose excreted [43]: 2.6%
- MIC [23]: 64 µg/mL (≈ 183 µM)
- MIC [24]: > 128 µg/mL
